# Reference: ChEMBL document CHEMBL1157723, “Synthesis and anti-viral activity of azolo-adamantanes against influenza A virus” (Bioorg Med Chem, 2010)
# Key:
# MDCK = test: Cytotoxicity against MDCK cells after 48 hrs by MTT assay; format: cell-based, Canis lupus familiaris; details: dog
# Outline: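 MDCK cells were grown to monolayer in MEM with 5% fetal calf serum and washed with serum-free MEM. Compounds came from 5 mg/ml DMSO stocks as twofold dilutions of 1000–1 µg/ml in MEM, 48 h at 37 °C. After PBS washes, MTT (0.5 mg/ml) was added for 60 min at 37 °C, the deposit dissolved in DMSO and OD read at 535 nm. CTD50 is the concentration reducing viability 50%.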
# Influenza A virus = test: Antiviral activity against Influenza A virus (A/Puerto Rico/8/34(H1N1)) infected in MDCK cells assessed as virus yield after 48 hrs end-point dilution method; format: functional, organism-based; details: A/Puerto Rico/8/1934(H1N1)
# Outline: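 MDCK monolayers were exposed to serial twofold compound dilutions in MEM with 2 mM arginine, 2 mM glutamine and 2 µg/mL trypsin for 1 h at 37 °C, then infected and cultured 48 h at 36 °C. Supernatant was tested by hemagglutination with 1% chicken erythrocytes (1 h, room temperature) and titre by end-point dilution. ED50 is the concentration decreasing virus production […].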
# [1] = Selectivity index, ratio of CTD50 for MDCK cells to EC50 for Influenza A virus (A/Puerto Rico/8/34(H1N1)); format: toxicity, cell-based; details: dog, read-out: Selectivity Index
# Outline: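 Ratio of CTD50 (MDCK, MTT after 48 h) to ED50 (PR8 yield in MDCK by hemagglutination end-point titration after 48 h at 36 °C), both from twofold dilution series.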
Structure (SMILES),Activity (MDCK),EC50 (Influenza A virus),selectivity ratio [1]
Sc1nnnn1-c1ccccc1,151 µg/mL,> 200 µg/mL,< 1
O=S(=O)([O-])O.c1ccc(-n2n[n+](C34CC5CC(CC(C5)C3)C4)nc2SC23CC4CC(CC(C4)C2)C3)cc1,289 µg/mL,57 µg/mL,5
Cc1ncn(C23CC4CC(CC(C(C)N)(C4)C2)C3)n1.Cl.Cl (stereo unspecified),960 µg/mL,62 µg/mL,15
CCn1n[n+](C23CC4CC(CC(C4)C2)C3)nc1[S-],125 µg/mL,3 µg/mL,41
O=c1[nH]nnn1-c1ccccc1,> 1000 µg/mL,294 µg/mL,3
Cc1nnn(C23CC4CC(CC(C4)C2)C3)n1,569 µg/mL,77 µg/mL,7
CC(N)C12CC3CC(C1)CC(n1cnc(Cl)n1)(C3)C2.Cl (stereo unspecified),140 µg/mL,15 µg/mL,9
CC(N)C12CC3CC(C1)CC(n1ncnn1)(C3)C2.Cl (stereo unspecified),423 µg/mL,23 µg/mL,18
O=C(O)c1nn(C23CC4CC(CC(C4)C2)C3)cc1Br,443 µg/mL,300 µg/mL,1
CC(N)C12CC3CC(C1)CC(n1cnc([N+](=O)[O-])n1)(C3)C2.Cl (stereo unspecified),131 µg/mL,120 µg/mL,1
Cc1nnn(C23CC4CC(CC(N)(C4)C2)C3)n1.Cl,213 µg/mL,13 µg/mL,16
CCc1nnn(C23CC4CC(CC(N)(C4)C2)C3)n1.Cl,262 µg/mL,25 µg/mL,10
CCOC(=O)Cc1nnn(C23CC4CC(CC(N)(C4)C2)C3)n1.Cl,127 µg/mL,18 µg/mL,7
NC1N=NC(Cc2nnn(C34CC5CC(CC(C5)C3)C4)n2)=N1 (stereo unspecified),0.18 µg/mL,0.09 µg/mL,2
Cl.NC12CC3CC(C1)CC(n1cncn1)(C3)C2,1489 µg/mL,123 µg/mL,12
Cl.NC12CC3CC(C1)CC(n1cnc(Br)n1)(C3)C2,620 µg/mL,111 µg/mL,6

Structure (SMILES),Activity (MDCK),EC50 (Influenza A virus),selectivity ratio [1]
O=C(O)Cc1nnn(C23CC4CC(CC(C4)C2)C3)n1,> 500 µg/mL,71 µg/mL,> 7
CCCCOC(=O)Cc1nnn(C23CC4CC(CC(C4)C2)C3)n1,< 1 µg/mL,> 1 µg/mL,< 1
c1nnn(C23CC4CC(CC(C4)C2)C3)n1,253 µg/mL,56 µg/mL,5
Cc1nn(C23CC4CC(CC(C4)C2)C3)c(C)c1N,600 µg/mL,100 µg/mL,6
[S-]c1n[n+](C23CC4CC(CC(C4)C2)C3)nn1-c1ccccc1,300 µg/mL,130 µg/mL,2
Cc1nnn(C23CC4CC(CC(C(C)N)(C4)C2)C3)n1.Cl (stereo unspecified),242 µg/mL,8 µg/mL,30
S=c1[nH]nnn1C12CC3CC(CC(C3)C1)C2,167 µg/mL,15 µg/mL,11
OC12CC3CC(C1)CC(n1nn[nH]c1=S)(C3)C2,146 µg/mL,8 µg/mL,18
c1nnnn1C12CC3CC(CC(C3)C1)C2,281 µg/mL,11 µg/mL,25
Cl.NC12CC3CC(C1)CC(n1ncnn1)(C3)C2,552 µg/mL,22 µg/mL,25
Clc1ncn(C23CC4CC(CC(C4)C2)C3)n1,583 µg/mL,59 µg/mL,10
OC12CC3CC(C1)CC(N=C=S)(C3)C2,> 500 µg/mL,150 µg/mL,> 3
CCc1nnn(C23CC4CC(CC(C(C)N)(C4)C2)C3)n1.Cl (stereo unspecified),299 µg/mL,6 µg/mL,50
c1ncn(C23CC4CC(CC(C4)C2)C3)n1,358 µg/mL,77 µg/mL,5
CCOC(=O)Cc1nnn(C23CC4CC(CC(C4)C2)C3)n1,> 1000 µg/mL,232 µg/mL,4
CC(N)C12CC3CC(CC(C3)C1)C2 (stereo unspecified) [RIMANTADINE],60 µg/mL,5 µg/mL,12
